Experimental data as given in ChEMBL document CHEMBL2169842, “Structure-activity relationship in the antitumor activity of 6-, 8- or 6,8-substituted 3-benzylamino-β-carboline derivatives” (Bioorg Med Chem Lett, 2012).
Calls of active or inactive are those of the source. The calls are words filed in the database; no cut-off is given here.

Columns and labels:
[1] = Cytotoxicity against human HeLaS3 cells after 24 to 72 hrs by MTT assay; type: functional, cell-based; conditions: HeLa S3
Method in brief: (§1)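 MTT assay. IC50 taken as the drug concentration giving 50% inhibition of cell growth. Values are mean ± S.D. of four independent experiments, each run in triplicate.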

[2] = Cytotoxicity against mouse Sarcoma 180 cells after 24 to 72 hrs by MTT assay; type: functional, cell-based; method in brief: as §1
HEK-293T = assay: Cytotoxicity against human 293T cells after 24 to 72 hrs by MTT assay; type: cell-based; method in brief: as §1
[3] = Cell cycle arrest in human HeLaS3 cells assessed as accumulation at G2/M phase after 48 hrs using propidium iodide staining by flow cytometry (reference value: 16.21%); type: functional, cell-based; conditions: HeLa S3
Method in brief: (§2)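 HeLa S-3 cells incubated without (control) or with compound for 9, 24 or 48 h, then fixed and stained with propidium iodide. DNA content read by flow cytometry. Populations given as percent in sub-G1, G1, S and G2/M phases.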

[4] = Cell cycle arrest in human HeLaS3 cells assessed as accumulation at G2/M phase after 24 hrs using propidium iodide staining by flow cytometry (reference value: 16.21%); type: functional, cell-based; conditions: HeLa S3; method in brief: as §2
[5] = Cell cycle arrest in human HeLaS3 cells assessed as accumulation at G2/M phase after 9 hrs using propidium iodide staining by flow cytometry (reference value: 16.21%); type: functional, cell-based; conditions: HeLa S3; method in brief: as §2
[6] = Cell cycle arrest in human HeLaS3 cells assessed as accumulation at S phase after 48 hrs using propidium iodide staining by flow cytometry (reference value: 6.36%); type: functional, cell-based; conditions: HeLa S3
[7] = Cell cycle arrest in human HeLaS3 cells assessed as accumulation at S phase after 24 hrs using propidium iodide staining by flow cytometry (reference value: 6.36%); type: functional, cell-based; conditions: HeLa S3
[8] = Cell cycle arrest in human HeLaS3 cells assessed as accumulation at S phase after 9 hrs using propidium iodide staining by flow cytometry (reference value: 6.36%); type: functional, cell-based; conditions: HeLa S3
[9] = Cell cycle arrest in human HeLaS3 cells assessed as accumulation at G1 phase after 48 hrs using propidium iodide staining by flow cytometry (reference value: 75.29%); type: functional, cell-based; conditions: HeLa S3; method in brief: as §2
[10] = Cell cycle arrest in human HeLaS3 cells assessed as accumulation at G1 phase after 24 hrs using propidium iodide staining by flow cytometry (reference value: 75.29%); type: functional, cell-based; conditions: HeLa S3; method in brief: as §2
[11] = Cell cycle arrest in human HeLaS3 cells assessed as accumulation at G1 phase after 9 hrs using propidium iodide staining by flow cytometry (reference value: 75.29%); type: functional, cell-based; conditions: HeLa S3; method in brief: as §2
[12] = Cell cycle arrest in human HeLaS3 cells assessed as accumulation at sub-G1 phase after 48 hrs using propidium iodide staining by flow cytometry (reference value: 2.41%); type: functional, cell-based; conditions: HeLa S3; method in brief: as §2
[13] = Cell cycle arrest in human HeLaS3 cells assessed as accumulation at sub-G1 phase after 24 hrs using propidium iodide staining by flow cytometry (reference value: 2.41%); type: functional, cell-based; conditions: HeLa S3; method in brief: as §2
[14] = Cell cycle arrest in human HeLaS3 cells assessed as accumulation at sub-G1 phase after 9 hrs using propidium iodide staining by flow cytometry (reference value: 2.41%); type: functional, cell-based; conditions: HeLa S3; method in brief: as §2
HeLa S3 [15] = assay: Induction of apoptosis in human HeLaS3 cells assessed as DNA fragmentation after 48 hrs agarose-gel electrophoresis; type: functional, cell-based
Method in brief: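 HeLa S-3 cells treated with compound for 48 h. Genomic DNA extracted and run on a 2% agarose gel beside a 100 bp ladder marker to detect DNA fragmentation.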

HeLa S3 [16] = assay: Induction of apoptosis in human HeLaS3 cells assessed as formation of chromatin condensation and fragmented nuclei after 48 hrs by Hoechst 33342 staining; type: functional, cell-based
Method in brief: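 HeLa S-3 cells treated with compound for 48 h, then stained with Hoechst 33342. Nuclear chromatin examined by fluorescence microscopy for condensation and fragmented nuclei, with untreated cells as comparison.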

Row | SMILES | IC50 [1] | IC50 [2] | IC50 (HEK-293T) | further results
1 | CC(C)(C)C(=O)Nc1ccc2[nH]c3cnc(NCc4ccccc4)cc3c2c1 | 14 µM |  |  | 
2 | Nc1cc2c(cn1)[nH]c1ccc(Cl)cc12 | 71 µM | 29 µM |  | 
3 | CNc1cc(Cl)cc2c1[nH]c1cnc(NCc3ccccc3)cc12 | 0.2 µM | 0.25 µM | 0.35 µM | 
4 | Clc1cc(NCc2ccco2)c2[nH]c3cnc(NCc4ccccc4)cc3c2c1 | 3.8 µM |  | 3.1 µM | 
5 | O=[N+]([O-])c1ccc2[nH]c3cnc(NCc4ccccc4)cc3c2c1 | 28 µM |  |  | 
6 | CCCCC(=O)Nc1cccc2c1[nH]c1cnc(N)cc12 | 56 µM | 38 µM |  | 
7 | O=C(Nc1cc(Cl)cc2c1[nH]c1cnc(NCc3ccccc3)cc12)C(F)(F)F | 6.3 µM | 5.1 µM |  | 
8 | Clc1cc(NCc2cccs2)c2[nH]c3cnc(NCc4ccccc4)cc3c2c1 | 4.2 µM | 1.69 µM | 4 µM | 
9 | Nc1cc2c(cn1)[nH]c1c(NC(=O)c3ccccc3)cccc12 | 118 µM | 98 µM |  | 
10 | CCCNc1cc(Cl)cc2c1[nH]c1cnc(NCc3ccccc3)cc12 | 2.9 µM | 1.36 µM | 2 µM | 
11 | CC(=O)Nc1cc(Cl)cc2c1[nH]c1cnc(NCc3ccccc3)cc12 | 21 µM | 16.2 µM | 15 µM | 
12 | O=C(Nc1cc(Cl)cc2c1[nH]c1cnc(NCc3ccccc3)cc12)C(F)(F)C(F)(F)F | 9.2 µM | 6.1 µM |  | 
13 | Clc1ccc2[nH]c3cnc(NCc4cccc(Oc5ccccc5)c4)cc3c2c1 | 1.8 µM | 1.36 µM |  | 
14 | Nc1cc(Cl)cc2c1[nH]c1cnc(NCc3ccccc3)cc12 | 6.09 µM | 3.24 µM | 9.8 µM | 
15 | Clc1cc(NCc2cccnc2)c2[nH]c3cnc(NCc4ccccc4)cc3c2c1 | 1.2 µM | 0.76 µM | 1 µM | 
16 | Clc1cc(Cl)c2[nH]c3cnccc3c2c1 | 0.2 µM |  |  | 
17 | Clc1cc(NCc2ccncc2)c2[nH]c3cnc(NCc4ccccc4)cc3c2c1 | 1.4 µM | 1 µM | 1.4 µM | 
18 | CNc1cccc2c1[nH]c1cnc(N)cc12 | 12 µM |  |  | 
19 | CNc1cccc2c1[nH]c1cnc(NCc3cccc(Oc4ccccc4)c3)cc12 | 0.032 µM |  |  | 
20 | CNc1ccc2[nH]c3cnc(NCc4ccccc4)cc3c2c1 | 10 µM |  |  | 
21 | Nc1cc2c(cn1)[nH]c1ccccc12 | 66 µM | 41 µM |  | 
22 | O=C(Nc1cc(Cl)cc2c1[nH]c1cnc(NCc3ccccc3)cc12)c1ccncc1 | 13 µM | 7.9 µM | 8 µM | 
23 | O=C(Nc1ccc2[nH]c3cnc(NCc4ccccc4)cc3c2c1)c1ccccc1 | 10 µM |  |  | 
24 | O=C(Nc1cc(Cl)cc2c1[nH]c1cnc(NCc3ccccc3)cc12)c1cccnc1 | 15 µM | 8.3 µM | 10 µM | 
25 | CCCCCC(=O)Nc1cc(Cl)cc2c1[nH]c1cnc(NCc3ccccc3)cc12 | 2.13 µM | 0.92 µM | 1.4 µM | 
26 | O=C(Nc1cc(Cl)cc2c1[nH]c1cnc(NCc3ccccc3)cc12)c1ccccc1 | 4.6 µM | 2.8 µM | 4.8 µM | Activity [3]: 55.3%; Activity [4]: 40.1%; Activity [5]: 49.1%; Activity [6]: 11.1%; Activity [7]: 12.7%; Activity [8]: 10.4%; Activity [9]: 11.7%; Activity [10]: 32.4%; Activity [11]: 33.9%; Activity [12]: 22%; Activity [13]: 14.8%; Activity [14]: 6.59%; Activity (HeLa S3 [15]): Active; Activity (HeLa S3 [16]): Active

Row | SMILES | IC50 [1] | IC50 [2] | IC50 (HEK-293T) | further results
27 | c1ccc(CNc2cc3c(cn2)[nH]c2ccccc23)cc1 | 0.11 µM | 0.44 µM |  | Activity [3]: 52.8%; Activity [4]: 67.7%; Activity [5]: 57%; Activity [6]: 16.2%; Activity [7]: 9.18%; Activity [8]: 14.3%; Activity [9]: 12.2%; Activity [10]: 6.93%; Activity [11]: 22.6%; Activity [12]: 18.8%; Activity [13]: 16.2%; Activity [14]: 6.08%; Activity (HeLa S3 [15]): Active; Activity (HeLa S3 [16]): Active
28 | CS(=O)(=O)Nc1cc(Cl)cc2c1[nH]c1cnc(NCc3ccccc3)cc12 | 8 µM |  |  | 
29 | CS(=O)(=O)Nc1ccc2[nH]c3cnc(NCc4ccccc4)cc3c2c1 | 19 µM |  |  | 
30 | CNc1cccc2c1[nH]c1cnc(NCc3ccccc3)cc12 | 0.046 µM | 0.024 µM |  | 
31 | CC(C)C(=O)Nc1cc(Cl)cc2c1[nH]c1cnc(NCc3ccccc3)cc12 | 9 µM | 8 µM | 8 µM | 
32 | Clc1cc(NCc2ccccc2)c2[nH]c3cnc(NCc4ccccc4)cc3c2c1 | 4.2 µM | 2.6 µM | 3.8 µM | 
33 | CCCC(=O)Nc1cc(Cl)cc2c1[nH]c1cnc(NCc3ccccc3)cc12 | 2.6 µM | 1.35 µM | 2.3 µM | 
34 | O=C(Nc1cccc2c1[nH]c1cnc(NCc3ccccc3)cc12)c1ccccc1 | 0.141 µM |  |  | Activity [3]: 63.4%; Activity [4]: 71.1%; Activity [5]: 65.6%; Activity [6]: 9.05%; Activity [7]: 10.2%; Activity [8]: 9.4%; Activity [9]: 9.36%; Activity [10]: 12.8%; Activity [11]: 21.1%; Activity [12]: 18.2%; Activity [13]: 5.87%; Activity [14]: 3.89%; Activity (HeLa S3 [15]): Active; Activity (HeLa S3 [16]): Active
35 | CCCCC(=O)Nc1cc(Cl)cc2c1[nH]c1cnc(NCc3ccccc3)cc12 | 0.99 µM | 0.53 µM | 0.5 µM | 
36 | Nc1ccc2[nH]c3cnc(NCc4ccccc4)cc3c2c1 | 11 µM |  |  | 
37 | Clc1ccc2[nH]c3cnc(NCc4ccccc4)cc3c2c1 | 2.8 µM | 1.8 µM |  | Activity [3]: 49%; Activity [4]: 69.5%; Activity [5]: 46.9%; Activity [6]: 11.3%; Activity [7]: 7.74%; Activity [8]: 10.9%; Activity [9]: 18.2%; Activity [10]: 8.2%; Activity [11]: 33%; Activity [12]: 21.4%; Activity [13]: 14.6%; Activity [14]: 9.14%; Activity (HeLa S3 [15]): Active; Activity (HeLa S3 [16]): Active
38 | CCCCNc1cc(Cl)cc2c1[nH]c1cnc(NCc3ccccc3)cc12 | 2.6 µM | 1.6 µM | 2.1 µM | 
39 | O=C(Nc1cc(Cl)cc2c1[nH]c1cnc(NCc3ccccc3)cc12)c1ccccn1 | 3.7 µM | 1.9 µM | 4 µM | 
40 | c1ccc(CNc2cc3c(cn2)[nH]c2ccc(NCc4ccco4)cc23)cc1 | 15 µM |  |  | 
41 | O=C(Nc1cc(Cl)cc2c1[nH]c1cnc(NCc3ccccc3)cc12)C(F)(F)C(F)(F)C(F)(F)F | 7 µM | 5.2 µM |  | 
42 | Nc1cc2c(cn1)[nH]c1c(NC(=O)c3ccccc3)cc(Cl)cc12 | 26.1 µM | 12.4 µM |  | 
43 | CCCCC(=O)Nc1cc(Cl)cc2c1[nH]c1cnc(N)cc12 | 27 µM | 18.1 µM |  | 
44 | CCS(=O)(=O)Nc1cc(Cl)cc2c1[nH]c1cnc(NCc3ccccc3)cc12 | 4.84 µM |  |  | 
45 | CC(C)Nc1cc(Cl)cc2c1[nH]c1cnc(NCc3ccccc3)cc12 | 1.1 µM |  | 0.7 µM | 
46 | CCS(=O)(=O)Nc1ccc2[nH]c3cnc(NCc4ccccc4)cc3c2c1 | 3.4 µM |  |  | 
47 | Clc1cc(NCc2ccccn2)c2[nH]c3cnc(NCc4ccccc4)cc3c2c1 | 1.5 µM | 1 µM | 1.1 µM | 
48 | CCNc1cc(Cl)cc2c1[nH]c1cnc(NCc3ccccc3)cc12 | 0.27 µM | 0.24 µM | 0.36 µM | 
49 | c1ccc(CNc2ccc3[nH]c4cnc(NCc5ccccc5)cc4c3c2)cc1 | 21 µM |  |  | 
50 | c1ccc(Oc2cccc(CNc3cc4c(cn3)[nH]c3ccccc34)c2)cc1 | 0.074 µM | 0.03 µM |  | 
51 | CCC(=O)Nc1cc(Cl)cc2c1[nH]c1cnc(NCc3ccccc3)cc12 | 9.9 µM | 5.4 µM | 5.8 µM | 
